In brackets after ≈: the same amount, converted by molar mass. Blank lines part the entries; values can stand above or below the compound they belong to.
Assays:
Helicobacter pylori [1] = experiment: Antibacterial activity against wild type Helicobacter pylori by NCCLS method; format: functional
Outline: (§1)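 H. pylori MICs determined following NCCLS guidelines; values carry a twofold variance.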

Glutamate racemase = target: T1, Glutamate racemase (Helicobacter pylori (strain ATCC 700392 / 26695) (Campylobacterpylori), UniProt P56068); experiment: Inhibition of Helicobacter pylori MurI
T1 sequence (P56068 whole entry): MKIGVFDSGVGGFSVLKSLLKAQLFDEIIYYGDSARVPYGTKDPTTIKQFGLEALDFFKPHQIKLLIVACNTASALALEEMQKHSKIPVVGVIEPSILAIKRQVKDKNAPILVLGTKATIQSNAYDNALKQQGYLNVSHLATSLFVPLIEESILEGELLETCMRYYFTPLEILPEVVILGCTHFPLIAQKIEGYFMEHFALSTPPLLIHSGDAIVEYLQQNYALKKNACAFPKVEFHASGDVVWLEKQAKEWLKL

[2] = Intrinsic clearance in mouse liver microsome; format: ADME; conditions: liver microsomes
Outline: (§2)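 Compounds incubated in vitro with human or mouse liver microsomes; parent and metabolite followed over roughly 30 min incubation; intrinsic clearance expressed as µl/min/mg.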

[3] = Bioavailability in mouse at 40 mg/kg, po; format: ADME, organism-based; conditions: in vivo
[4] = Aqueous solubility of compound; format: physicochemical; conditions: buffer
Helicobacter pylori [5] = experiment: Antibacterial activity against hefC-deficient Helicobacter pylori by NCCLS method; format: functional; outline: as §1
[6] = Intrinsic clearance in human liver microsome; format: ADME; conditions: liver microsomes; outline: as §2
[7] = Bioavailability in mouse; format: ADME, organism-based; conditions: in vivo
[8] = Equilibrium solubility of compound; format: physicochemical
Mus musculus = experiment: Plasma concentration in mouse at 40 mg/kg, po; format: ADME, organism-based; set-up: dose 40 mg/kg, route oral; conditions: in vivo

Compound: Cn1cc(C#N)cc1-c1c2c(=O)n(C)c(=O)n(CC3CC3)c2nn1Cc1ccnc2ccc(Cl)cc12
MIC (Helicobacter pylori [1]): 0.5 µg/mL (≈ 1 µM)
IC50 (Glutamate racemase): 26 nM
microsomal CLint [2]: 50 µL/min/mg
bioavailability [3]: 7.5%
solubility [4]: < 0.4 µM
MIC (Helicobacter pylori [5]): 0.25 µg/mL (≈ 0.5 µM)
microsomal CLint [6]: < 14 µL/min/mg
bioavailability [7]: < 10%

Compound: Cn1cc(S(N)(=O)=O)nc1-c1c2c(=O)n(C)c(=O)n(CC3CC3)c2nn1Cc1c[nH]c2ccc(Cl)cc12
MIC (Helicobacter pylori [1]): > 32 µg/mL
IC50 (Glutamate racemase): 38 nM
microsomal CLint [2]: > 100 µL/min/mg
MIC (Helicobacter pylori [5]): 0.5 µg/mL (≈ 0.921 µM)
microsomal CLint [6]: 56 µL/min/mg

Compound: Cn1cc(S(C)(=O)=O)nc1-c1c2c(=O)n(C)c(=O)n(CC3CC3)c2nn1Cc1ccnc2ccc(Cl)cc12
MIC (Helicobacter pylori [1]): 16 µg/mL (≈ 28.9 µM)
IC50 (Glutamate racemase): 160 nM
microsomal CLint [2]: 56 µL/min/mg
MIC (Helicobacter pylori [5]): 4 µg/mL (≈ 7.22 µM)
microsomal CLint [6]: 23 µL/min/mg

Compound: Cc1oc(S(C)(=O)=O)cc1-c1c2c(=O)n(C)c(=O)n(CC3CC3)c2nn1Cc1cn(C)c2ccc(Cl)cc12
MIC (Helicobacter pylori [1]): 1 µg/mL (≈ 1.8 µM)
IC50 (Glutamate racemase): 57 nM
microsomal CLint [2]: > 100 µL/min/mg
MIC (Helicobacter pylori [5]): 0.5 µg/mL (≈ 0.899 µM)
microsomal CLint [6]: > 100 µL/min/mg

Compound: CONS(=O)(=O)c1cc(-c2c3c(=O)n(C)c(=O)n(CC4CC4)c3nn2Cc2c[nH]c3ccc(Cl)cc23)n(C)c1
MIC (Helicobacter pylori [1]): 8 µg/mL (≈ 14 µM)
IC50 (Glutamate racemase): 36 nM
MIC (Helicobacter pylori [5]): 8 µg/mL (≈ 14 µM)

Compound: Cn1cc(S(C)(=O)=O)cc1-c1c2c(=O)n(C)c(=O)n(CC3CC3)c2nn1Cc1ccnc2ccc(Cl)cc12
MIC (Helicobacter pylori [1]): 2 µg/mL (≈ 3.62 µM)
IC50 (Glutamate racemase): 34 nM
microsomal CLint [2]: < 14 µL/min/mg
bioavailability [3]: 60%
MIC (Helicobacter pylori [5]): 0.5 µg/mL (≈ 0.904 µM)
microsomal CLint [6]: 20 µL/min/mg
Cp (Mus musculus): 1200 ng/mL

Compound: Cn1c(=O)c2c(-c3ccc(S(C)(=O)=O)o3)n(Cc3ccnc4ccc(Cl)cc34)nc2n(CC2CC2)c1=O
MIC (Helicobacter pylori [1]): > 64 µg/mL
IC50 (Glutamate racemase): 1500 nM
microsomal CLint [2]: 14 µL/min/mg
MIC (Helicobacter pylori [5]): > 64 µg/mL
microsomal CLint [6]: 17 µL/min/mg

Compound: CNS(=O)(=O)c1cc(-c2c3c(=O)n(C)c(=O)n(CC4CC4)c3nn2Cc2ccnc3ccc(Cl)cc23)n(C)c1
MIC (Helicobacter pylori [1]): 16 µg/mL (≈ 28.2 µM)
IC50 (Glutamate racemase): 44 nM
microsomal CLint [2]: > 100 µL/min/mg
MIC (Helicobacter pylori [5]): 1 µg/mL (≈ 1.76 µM)
microsomal CLint [6]: > 100 µL/min/mg

Compound: Cn1cc(S(C)(=O)=O)cc1-c1c2c(=O)n(C)c(=O)n(CC3CC3)c2nn1Cc1cn(C)c2ccc(Cl)cc12
MIC (Helicobacter pylori [1]): 16 µg/mL (≈ 28.8 µM)
IC50 (Glutamate racemase): 33 nM
microsomal CLint [2]: 56 µL/min/mg
MIC (Helicobacter pylori [5]): 4 µg/mL (≈ 7.21 µM)
microsomal CLint [6]: 23 µL/min/mg

Second part, the compound after the results:

MIC (Helicobacter pylori [1]): 16 µg/mL (≈ 28.8 µM)
IC50 (Glutamate racemase): 27 nM
microsomal CLint [2]: > 100 µL/min/mg
MIC (Helicobacter pylori [5]): 0.5 µg/mL (≈ 0.899 µM)
microsomal CLint [6]: > 100 µL/min/mg
Compound: CNS(=O)(=O)c1cc(-c2c3c(=O)n(C)c(=O)n(CC4CC4)c3nn2Cc2c[nH]c3ccc(Cl)cc23)n(C)c1

MIC (Helicobacter pylori [1]): 16 µg/mL (≈ 27.4 µM)
IC50 (Glutamate racemase): 55 nM
MIC (Helicobacter pylori [5]): 4 µg/mL (≈ 6.85 µM)
Compound: CONS(=O)(=O)c1cc(-c2c3c(=O)n(C)c(=O)n(CC4CC4)c3nn2Cc2ccnc3ccc(Cl)cc23)n(C)c1

MIC (Helicobacter pylori [1]): 4 µg/mL (≈ 6.96 µM)
IC50 (Glutamate racemase): 59 nM
microsomal CLint [2]: 22 µL/min/mg
MIC (Helicobacter pylori [5]): 4 µg/mL (≈ 6.96 µM)
microsomal CLint [6]: 19 µL/min/mg
Compound: Cn1c(=O)c2c(-c3oc(S(C)(=O)=O)cc3Cl)n(Cc3ccnc4ccc(Cl)cc34)nc2n(CC2CC2)c1=O

MIC (Helicobacter pylori [1]): 4 µg/mL (≈ 7.22 µM)
IC50 (Glutamate racemase): 51 nM
microsomal CLint [2]: 61 µL/min/mg
microsomal CLint [6]: 22 µL/min/mg
Compound: Cc1oc(S(C)(=O)=O)cc1-c1c2c(=O)n(C)c(=O)n(CC3CC3)c2nn1Cc1ccnc2ccc(Cl)cc12

MIC (Helicobacter pylori [1]): 16 µg/mL (≈ 30.5 µM)
IC50 (Glutamate racemase): 23 nM
microsomal CLint [2]: > 100 µL/min/mg
MIC (Helicobacter pylori [5]): 4 µg/mL (≈ 7.62 µM)
microsomal CLint [6]: > 100 µL/min/mg
Compound: Cn1cc([S+](C)[O-])cc1-c1c2c(=O)n(C)c(=O)n(CC3CC3)c2nn1Cc1c[nH]c2ccc(Cl)cc12 (configuration not stated)

MIC (Helicobacter pylori [1]): 16 µg/mL (≈ 29.8 µM)
solubility thermodynamic [8]: 120 µM (≈ 64.4 µg/mL)
IC50 (Glutamate racemase): 37 nM
microsomal CLint [2]: > 100 µL/min/mg
bioavailability [3]: 10%
MIC (Helicobacter pylori [5]): 0.5 µg/mL (≈ 0.931 µM)
microsomal CLint [6]: > 100 µL/min/mg
Compound: Cn1cc([S+](C)[O-])cc1-c1c2c(=O)n(C)c(=O)n(CC3CC3)c2nn1Cc1ccnc2ccc(Cl)cc12 (configuration not stated)

MIC (Helicobacter pylori [1]): 4 µg/mL (≈ 7.39 µM)
IC50 (Glutamate racemase): 26 nM
microsomal CLint [2]: 64 µL/min/mg
MIC (Helicobacter pylori [5]): 0.5 µg/mL (≈ 0.924 µM)
microsomal CLint [6]: 49 µL/min/mg
Compound: Cn1cc(S(C)(=O)=O)cc1-c1c2c(=O)n(C)c(=O)n(CC3CC3)c2nn1Cc1c[nH]c2ccc(Cl)cc12

MIC (Helicobacter pylori [1]): 32 µg/mL (≈ 57.8 µM)
IC50 (Glutamate racemase): 16 nM
microsomal CLint [2]: < 14 µL/min/mg
MIC (Helicobacter pylori [5]): 0.25 µg/mL (≈ 0.451 µM)
microsomal CLint [6]: 22 µL/min/mg
Compound: Cn1cc(S(N)(=O)=O)cc1-c1c2c(=O)n(C)c(=O)n(CC3CC3)c2nn1Cc1ccnc2ccc(Cl)cc12

MIC (Helicobacter pylori [1]): 16 µg/mL (≈ 29.5 µM)
IC50 (Glutamate racemase): 31 nM
microsomal CLint [2]: > 100 µL/min/mg
MIC (Helicobacter pylori [5]): 2 µg/mL (≈ 3.69 µM)
microsomal CLint [6]: 49 µL/min/mg
Compound: Cn1cc(S(C)(=O)=O)nc1-c1c2c(=O)n(C)c(=O)n(CC3CC3)c2nn1Cc1c[nH]c2ccc(Cl)cc12

Reference: ChEMBL document CHEMBL1155910, “Design of Helicobacter pylori glutamate racemase inhibitors as selective antibacterial agents: a novel pro-drug approach to increase exposure” (Bioorg Med Chem Lett, 2008)
